Compound activity as filed in PubChem BioAssay.
An excerpt weighted towards active compounds, which were near 2.4% of everything screened.
CSN deneddyl inh: inhibitors of human CSN-mediated cullin deneddylation; 360,000 compounds, 0.38% hits; Purified CSN, SCF-Nedd8-OG deneddylation, fluorescence polarization; Q92905; inhibition, % at 12.5 µM;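 active = pattern-corrected inhibition above about 35%, with an unprinted fluorescence ratio check between 0.5 and 1.5, limit read from the data, passing the limit was not always enough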;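 also: 0% = enzyme with substrate and 100% = substrate without enzyme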
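Test system: Human Csn5 produced in HEK293T cells | Compound: 12.5 µM single point | Times: 90 min, room temperature | Signal: Fluorescence polarization readout | Read-out basis: % inhibition of substrate cleavage by Csn5 | Controls: no-enzyme wells high, enzyme-with-substrate wells low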
Neddyl block: cullin neddylation inhibition; P61081+Q13564; TR-FRET cullin neddylation, biochemical; inhibition, % at 25 µM; 360,000 compounds, 0.58% hits; in the data active = inhibition above about 36%
HNF4A DNA FP: change in binding of human HNF4 alpha to DNA. P41235. HNF4a-FITC DNA binding, fluorescence polarization, 1 h. 360,000 compounds, 0.3% hits. activity change, % at 10 µM; in the data active = activity change above about 30%, passing the limit was not always enough
TPT1 inh: C. albicans TPT1 enzyme inhibition. inhibition, % at 5 µM. 300,000 compounds, 0.81% hits. AID 1962. recombinant caTPT1, FP RNA substrate dephosphorylation;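 active = inhibition above the mean of all tested compounds plus 3 SD, set per screening campaign, cut at about 24% in these data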;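 also: plate controls were DMSO alone for no effect and ferristatin control at 100 nM for full effect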
Rin1 Abl inh: inhibitors of human Rin1-Abl protein interaction | TR-FRET Rin1/Abl binding, biochemical | inhibition, % at 7.35 µM | 360,000 compounds, 0.4% hits | AID 588664 | P00519+Q13671; in the data active = inhibition above about 5%, passing the limit was not always enough
Rpn11 block: inhibitors of human proteasome Rpn11; human 26S proteasome, Ub4-pepOG fluorescence polarization; 20S core pre-blocked with epoxomicin; inhibition, % at 20 µM; 360,000 compounds, 0.59% hits;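 active = inhibition at 20 µM, scaled to each plate's controls, above about 33%, limit read from the data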
Rpn11 confirm: confirmation of human proteasome Rpn11 inhibitors; shares compounds with Rpn11 block; inhibition, % at 20 µM; AID 602318; 1,900 compounds, 29% hits; purified human 26S proteasome, Ub4-pepOG fluorescence polarization; proteasome pretreated with epoxomicin
MMP-2 counter: blocks human MMP-2, flagging nonselective RPN11 hits. AID 602330. inhibition, % at 20 µM. recombinant MMP-2, FRET peptide cleavage fluorescence. shares compounds with Rpn11 block. 1,900 compounds, 4% hits;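 also: human MMP-2 activated beforehand with APMA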
Thrombin FP: blocks bovine thrombin, flagging nonselective RPN11 hits | 1,900 compounds, 13% hits | AID 602333 | shares compounds with Rpn11 block | bovine thrombin cleavage of Ub4-pepOG, fluorescence polarization | inhibition, % at 20 µM;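 active = mean inhibition at least 40% at 20 µM, or signal 3 deviations below plate average, so some actives read negative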;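 also: plate controls were thrombin with DMSO for no effect and buffer wells lacking thrombin for full effect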
Target sequence (P00735 whole entry, looked up): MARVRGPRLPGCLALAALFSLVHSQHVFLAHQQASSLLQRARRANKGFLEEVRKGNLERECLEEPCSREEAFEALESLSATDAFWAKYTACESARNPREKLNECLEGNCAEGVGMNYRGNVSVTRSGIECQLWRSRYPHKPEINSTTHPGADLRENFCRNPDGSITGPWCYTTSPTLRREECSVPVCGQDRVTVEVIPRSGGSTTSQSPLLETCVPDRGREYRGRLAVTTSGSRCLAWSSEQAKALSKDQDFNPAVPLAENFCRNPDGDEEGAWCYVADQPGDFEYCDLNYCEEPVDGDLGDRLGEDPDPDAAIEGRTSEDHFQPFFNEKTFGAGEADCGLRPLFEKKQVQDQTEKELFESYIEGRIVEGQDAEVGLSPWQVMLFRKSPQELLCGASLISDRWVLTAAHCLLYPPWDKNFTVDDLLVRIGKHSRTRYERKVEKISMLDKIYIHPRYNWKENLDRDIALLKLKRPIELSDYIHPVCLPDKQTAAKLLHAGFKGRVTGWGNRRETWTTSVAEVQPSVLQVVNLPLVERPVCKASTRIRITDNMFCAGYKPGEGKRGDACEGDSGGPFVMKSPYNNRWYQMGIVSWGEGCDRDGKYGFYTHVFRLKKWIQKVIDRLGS
* marks the source's active call; other numbers are inactive results; i = inactive; · = not tested or not shown; + = active, no number. Rule as the data show it, unless noted: active = inhibition above about 40%; inactive = the rest.

SMILES | CSN deneddyl inh | Neddyl block | HNF4A DNA FP | TPT1 inh | Rin1 Abl inh | Rpn11 block | Rpn11 confirm | MMP-2 counter | Thrombin FP
Cc1[nH]c2ccccc2c1/C=C/c1cc[n+](C)cc1 | 130 | i | 144 | · | -150 | · | · | · | ·
COCCOC(=O)C1=C(C)NC(=O)NC1c1ccc(-c2cc(Cl)ccc2Cl)o1 (stereo not drawn) | -3 | 6 | 16 | 3 | 4 | 46* | 33 | -27 | 16
CCOc1cc(/C=N/NC(=O)c2nnn(-c3nonc3N)c2C)ccc1OCc1ccc(F)cc1 | 5 | · | 0 | -1 | -1 | 1 | · | · | ·
Cc1ccc(C(=O)NC(C)c2nc3ccccc3n2CC(=O)Nc2c(C)cc(C)cc2C)cc1 (stereo not drawn) | · | · | · | 1 | · | · | · | · | ·
CCC1CCCCN1CCCNS(=O)(=O)c1ccc2c(c1)oc(=O)n2C (stereo not drawn) | 14 | 6 | 6 | 14 | -3 | 68* | 26 | -9 | 16
CCOc1ccc2c(c1)/C(=C(\C(Cl)=C(Cl)Cl)[N+](=O)[O-])N2 | 0 | 18 | 9 | -40 | 4 | -5 | · | · | ·
Nc1nc(Br)c2c(F)cccc2c1-c1ccccc1 | 1 | 33 | 2 | 2 | 6 | 2 | · | · | ·
COc1ccc(N2CCN(Cc3nc4scc(-c5cccs5)c4c(=O)[nH]3)CC2)cc1 | 18 | -2 | 12 | 6 | -3 | 58* | 8 | 17 | -11
COc1ccc(Cc2c(-c3ccc(C)cc3)nc3c(C)cc(Br)cn23)c(C)c1 | 8 | -170 | 18 | · | -17 | 49* | 22 | 16 | 13
Cc1cc(OC(=O)c2ccc(Cl)cc2Cl)nc(C)n1 | -4 | -6 | -2 | -1 | 1 | + | -2 | -46 | 6
COCC(=O)Nc1cc(C(=O)Nc2ccccc2)ccc1Cl | · | · | · | 5 | · | · | · | · | ·
C/C(=N\Nc1nc(-c2cc(C)ccc2C)cs1)c1cc2ccccc2oc1=O | -9 | -11 | 4 | 3 | -1 | 5 | · | · | ·
Cc1cccc(-n2c(-c3ccco3)nc3nc4ccccc4nc32)c1 | · | · | · | 4 | · | · | · | · | ·
CCOC(=O)C1CCN(C(=O)Cn2c(=O)oc3cc(S(=O)(=O)N4CCCC4)ccc32)CC1 | 1 | -3 | 4 | -4 | 0 | -1 | · | · | ·
Cc1cc(C(F)(F)F)c(C#N)c(SCC(=O)Nc2nc3cc(Br)ccc3s2)n1 | 11 | -75 | 3 | 15 | 1 | 53* | 30 | 7 | -13
Fc1ccc(NC(=S)SCc2ccc3c(c2)OCO3)cc1F | 6 | 1 | -2 | · | 5 | 5 | · | · | ·
Cc1cnc(C(=O)Nc2cccc(S(=O)(=O)N(C)C)c2)cn1 | -19 | -5 | 1 | 1 | -1 | -3 | · | · | ·
Fc1ccccc1-c1nc(-c2ccccc2)no1 | -1 | 0 | 0 | 1 | -1 | 46* | 6 | 11 | -9
O=C(COC(=O)c1ccccc1O)NCc1ccc2c(c1)OCO2 | 1 | -18 | 3 | · | 4 | -1 | · | · | ·
CCCSc1nnc(CN2CCOCC2)n1C | -2 | -9 | -6 | 0 | -4 | 122* | -12 | -49 | -18
N#Cc1c(SCC(=O)Nc2nc3ccc(Br)cc3s2)sc2c(O)cc(=O)[nH]c12 | 29 | -17 | -27 | 8 | 1 | 105* | 53* | 29 | -5
O=C1C(=Cc2cn(-c3ccccc3)nc2-c2ccc(OCc3ccccc3)cc2)SC(=S)N1CCS(=O)(=O)O | 29 | 10 | -46 | · | -3 | 98* | 90* | 29 | 134*
COc1ccc(NC(=O)Cn2nnc(-c3ccccc3NC(=O)C3CC3)n2)cc1 | 1 | 2 | 0 | -4 | 2 | 1 | · | · | ·
COc1ccccc1Cc1c(-c2cccc(Cl)c2)nc2ccc(Br)cn12 | 15 | -17 | 35 | · | 3 | 61* | 50* | 0 | 36
N#Cc1c(C(F)(F)F)cc(-c2ccco2)nc1SCc1ccncc1 | 25 | 22 | 13 | 23 | 2 | 54* | 29 | -14 | 18
SMILES | CSN deneddyl inh | Neddyl block | HNF4A DNA FP | TPT1 inh | Rin1 Abl inh | Rpn11 block | Rpn11 confirm | MMP-2 counter | Thrombin FP
O=C1NC(=S)NC1=Cc1ccc2c(c1)CCC2 | 3 | -24 | 39* | · | 1 | 46* | -13 | 29 | -14
O=C(O)c1ccccc1-c1ccc(C=c2sc3nc4cc(Br)cnc4n3c2=O)o1 | 146 | -26 | -30 | · | 0 | + | + | 70* | 184*
CC(C)(C)c1cc(/C=N/NC(=O)C[n+]2ccccc2)cc(C(C)(C)C)c1O | 0 | -7 | 1 | 0 | 4 | -4 | · | · | ·
CC(C(=O)Nc1ccc(C(=O)O)c(O)c1)N1C(=O)/C(=C\c2ccco2)SC1=S (stereo not drawn) | 53* | -2 | -14 | 15 | 6 | 74* | 45* | 34 | -6
CCC1CCCCN1CCCn1c(=S)[nH]c2ccccc2c1=O (stereo not drawn) | 0 | 2 | 9 | -2 | 3 | 72* | -2 | -6 | -9
COc1ccc(Cc2c(-c3ccc(OC)c(OC)c3)nc3c(C)cc(Br)cn23)c(C)c1 | -1 | -31 | 13 | · | -4 | 12 | · | · | ·
COc1ccc2nc(N3C(=O)/C(=C/c4ccc(Cl)cc4)NC3=S)sc2c1 | 18 | 3 | -2 | · | 4 | 77* | 56* | -22 | 25
Cn1c(SCC(=O)NCC2CCCO2)ncc(C(=O)Nc2ccc(Cl)cc2)c1=O (stereo not drawn) | 8 | -32 | 2 | 3 | 1 | 64* | 11 | -47 | -3
CCCn1cc([C@@H]2C[C@H]3CN(Cc4cccc(Cl)c4)C(=O)[C@]34CCCN24)c(C)n1 | 3 | -2 | -1 | 3 | 2 | 13 | · | · | ·
Cc1cc(Cl)ccc1Oc1ccccc1C(=O)CC#N | -9 | -8 | -3 | 4 | 4 | 56* | 28 | 22 | 25
COc1cc(/C=C2/C(=N)N3C(=NC2=O)SN=C3S(=O)(=O)C(C)C)ccc1OC(=O)c1ccco1 | 19 | -91 | 35 | 9 | -1 | 47* | 25 | -15 | 13
CC1CCCCC1NC(=O)c1ccc(NC2=NC3CS(=O)(=O)CC3S2)cc1 (stereo not drawn) | -3 | -3 | 0 | -4 | 2 | -6 | · | · | ·
COc1ccc(-n2nnc3c(=O)n(CC(=O)Nc4ccc5c(c4)OCCO5)cnc32)cc1OC | 9 | 34 | -1 | 3 | 4 | 44* | 17 | -25 | 7
CCN(CC)CCCNc1ccc2ncn3c4ccc(O)cc4c(=O)c1c23 | -73 | -92 | -120 | · | -101 | -210 | · | · | ·
CCOC(=O)c1cc(NC(=O)c2cccs2)ccc1N1CCOCC1 | 5 | 1 | 4 | 0 | -3 | -10 | · | · | ·
CN1C(C(=O)Nc2ccc(OC(F)(F)F)cc2)=CC(c2ccc3c(c2)OCO3)=NS1(=O)=O | 3 | · | 2 | 2 | 4 | 1 | · | · | ·
